Test results as given in ChEMBL document CHEMBL1145212, “Fluorinated diaryl sulfides as serotonin transporter ligands: synthesis, structure-activity relationship study, and in vivo evaluation of fluorine-18-labeled compounds as PET imaging agents” (J Med Chem, 2005).

How the values were obtained:
Rattus norvegicus [1] = experiment: Biodistribution of [18F]AFM in rat hypothalamus at 120 min postinjection in vivo; type: ADME, organism-based; conditions: 2 h
Outline: (§1)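 Male Sprague-Dawley rats, three per group, given about 20 µCi of F-18 radioligand in saline by tail vein. Sacrificed by decapitation after CO₂ anaesthesia at 10, 30, 60, 90 or 120 min. Brain regions and blood removed, weighed and gamma-counted. %ID was decay-corrected and corrected for residual tail activity against F-18 standards, then converted to %ID/g; mean ± SD.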

Rattus norvegicus [2] = experiment: Biodistribution of [18F]AFM in rat frontal cortex at 10 min postinjection in vivo; type: ADME, organism-based
Outline: (§2)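 Male Sprague-Dawley rats, three per group, received ~20 µCi of the F-18 radioligand in saline by tail-vein injection. Rats were anesthetized with CO2 and decapitated at 10, 30, 60, 90 or 120 min. Blood and brain regions were weighed and gamma-counted. %ID/g was decay- and tail-residual-corrected against F-18 standards made from the injectate and reported as mean ± SD.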

Rattus norvegicus [3] = experiment: Biodistribution of [18F]AFM in rat frontal cortex at 60 min postinjection in vivo; type: ADME, organism-based; conditions: 1 h; outline: as §2
Rattus norvegicus [4] = experiment: Biodistribution of [18F]AFM in rat frontal cortex at 90 min postinjection in vivo; type: ADME, organism-based; conditions: 1.5 h; outline: as §2
Rattus norvegicus [5] = experiment: Biodistribution of [18F]AFM in rat frontal cortex at 120 min postinjection in vivo; type: ADME, organism-based; conditions: 2 h; outline: as §2
Rattus norvegicus [6] = experiment: Biodistribution of [18F]AFM in rat blood at 120 min postinjection in vivo; type: ADME, organism-based; conditions: 2 h; outline: as §2
Rattus norvegicus [7] = experiment: Biodistribution of [18F]AFM in rat striatum at 10 min postinjection in vivo; type: ADME, organism-based; outline: as §1
Rattus norvegicus [8] = experiment: Biodistribution of [18F]-AFM in rat striatum at 30 min postinjection in vivo; type: ADME, organism-based; conditions: 0.5 h
Outline: (§3)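 Male Sprague-Dawley rats, three per time point, received the F-18 radioligand in saline (~20 µCi per rat at injection) by tail vein. Under CO2 anesthesia they were decapitated at 10, 30, 60, 90 or 120 min. Blood and dissected brain regions were weighed and gamma counted. Activity was decay-corrected, and injected dose was corrected for tail residual activity. Uptake was expressed as %ID/g versus injectate standards, mean ± SD.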

Rattus norvegicus [9] = experiment: Biodistribution of [18F]AFM in rat striatum at 90 min postinjection in vivo; type: ADME, organism-based; conditions: 1.5 h
Outline: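 Male Sprague-Dawley rats (three per group) received ~20 µCi of the F-18-labeled ligand in saline by tail vein. They were anesthetized with CO₂ and decapitated at 10, 30, 60, 90 and 120 min. Striatum and other regions were weighed and gamma-counted. Values are decay- and tail-corrected %ID/g against standards made from the injection solution, reported as mean ± SD.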

Rattus norvegicus [10] = experiment: Biodistribution of [18F]AFM in rat thalamus at 10 min postinjection in vivo; type: ADME, organism-based
Rattus norvegicus [11] = experiment: Biodistribution of [18F]-AFM in rat thalamus at 30 min postinjection in vivo; type: ADME, organism-based; conditions: 0.5 h; outline: as §3
Rattus norvegicus [12] = experiment: Biodistribution of [18F]AFM in rat thalamus at 60 min postinjection in vivo; type: ADME, organism-based; conditions: 1 h
Rattus norvegicus [13] = experiment: Biodistribution of [18F]AFM in rat thalamus at 90 min postinjection in vivo; type: ADME, organism-based; conditions: 1.5 h
Rattus norvegicus [14] = organism: Rattus norvegicus; experiment: Specific binding of [18F]AFA in thalamus of rat pretreated with compound 7d; n=3; type: functional
Rattus norvegicus [15] = organism: Rattus norvegicus; experiment: Specific binding of [18F]-AFA in hippocampus of rat pretreated with compound 7d; n=3; type: functional
Rattus norvegicus [16] = organism: Rattus norvegicus; experiment: Specific binding of [18F]AFA in frontal cortex of rat pretreated with compound 7d; n=3; type: functional
Rattus norvegicus [17] = experiment: Biodistribution of [18F]AFM in rat blood at 10 min postinjection in vivo; type: ADME, organism-based; outline: as §2
Rattus norvegicus [18] = experiment: Biodistribution of [18F]AFM in rat blood at 30 min postinjection in vivo; type: ADME, organism-based; conditions: 0.5 h; outline: as §2
Rattus norvegicus [19] = experiment: Biodistribution of [18F]AFM in rat blood at 90 min postinjection in vivo; type: ADME, organism-based; conditions: 1.5 h; outline: as §2
Rattus norvegicus [20] = experiment: Biodistribution of [18F]-AFM in rat striatum 60 min postinjection in vivo; type: ADME, organism-based; conditions: 1 h; outline: as §3
Rattus norvegicus [21] = experiment: Biodistribution of [18F]-AFM in rat cerebellum at 10 min postinjection in vivo; type: ADME, organism-based; outline: as §3
Rattus norvegicus [22] = experiment: Biodistribution of [18F]AFM in rat cerebellum at 30 min postinjection in vivo; type: ADME, organism-based; conditions: 0.5 h; outline: as §2
Rattus norvegicus [23] = experiment: Biodistribution of [18F]AFM in rat cerebellum at 60 min postinjection in vivo; type: ADME, organism-based; conditions: 1 h; outline: as §2
Rattus norvegicus [24] = experiment: Biodistribution of [18F]AFM in rat cerebellum at 90 min postinjection in vivo; type: ADME, organism-based; conditions: 1.5 h; outline: as §2
Rattus norvegicus [25] = experiment: Biodistribution of [18F]AFM in rat cerebellum at 120 min postinjection in vivo; type: ADME, organism-based; conditions: 2 h; outline: as §2
Rattus norvegicus [26] = experiment: Biodistribution of [18F]AFM in rat hippocampus at 10 min postinjection in vivo; type: ADME, organism-based; outline: as §2
Rattus norvegicus [27] = experiment: Biodistribution of [18F]AFM in rat hippocampus at 30 min postinjection in vivo; type: ADME, organism-based; conditions: 0.5 h; outline: as §2
Rattus norvegicus [28] = experiment: Biodistribution of [18F]-AFM in rat hippocampus at 60 min postinjection in vivo; type: ADME, organism-based; conditions: 1 h; outline: as §3
Rattus norvegicus [29] = experiment: Biodistribution of [18F]AFM in rat hippocampus at 90 min postinjection in vivo; type: ADME, organism-based; conditions: 1.5 h; outline: as §1
Rattus norvegicus [30] = experiment: Biodistribution of [18F]AFM in rat hippocampus at 120 min postinjection in vivo; type: ADME, organism-based; conditions: 2 h; outline: as §2
Rattus norvegicus [31] = experiment: Biodistribution of [18F]AFM in rat hypothalamus at 10 min postinjection in vivo; type: ADME, organism-based; outline: as §1
Rattus norvegicus [32] = experiment: Biodistribution of [18F]AFM in rat hypothalamus at 30 min postinjection in vivo; type: ADME, organism-based; conditions: 0.5 h; outline: as §1
Rattus norvegicus [33] = experiment: Biodistribution of [18F]AFM in rat hypothalamus at 60 min postinjection in vivo; type: ADME, organism-based; conditions: 1 h; outline: as §1
Rattus norvegicus [34] = experiment: Biodistribution of [18F]AFM in rat hypothalamus at 90 min postinjection in vivo; type: ADME, organism-based; conditions: 1.5 h; outline: as §1
Rattus norvegicus [35] = experiment: Biodistribution of [18F]-AFM in rat striatum at 120 min postinjection in vivo; type: ADME, organism-based; conditions: 2 h; outline: as §3
Rattus norvegicus [36] = experiment: Biodistribution of [18F]AFM in rat thalamus at 120 min postinjection in vivo; type: ADME, organism-based; conditions: 2 h
Rattus norvegicus [37] = organism: Rattus norvegicus; experiment: Specific binding of [18F]AFA in striatum of rat pretreated with compound 7d; n=3; type: functional
Rattus norvegicus [38] = organism: Rattus norvegicus; experiment: Specific binding of [18F]AFA in hypothalamus of rat pretreated with compound 7d; n=3; type: functional
Rattus norvegicus [39] = experiment: Biodistribution of [18F]AFM in rat blood at 60 min postinjection in vivo; type: ADME, organism-based; conditions: 1 h; outline: as §2
Rattus norvegicus [40] = experiment: Biodistribution of [18F]AFM in rat frontal cortex at 30 min postinjection in vivo; type: ADME, organism-based; conditions: 0.5 h; outline: as §2

CN(C)Cc1ccccc1Sc1ccc(C[18F])cc1N
Biodistribution (Rattus norvegicus [1]): 0.55 %ID/g | Biodistribution (Rattus norvegicus [2]): 0.82 %ID/g | Biodistribution (Rattus norvegicus [3]): 0.71 %ID/g | Biodistribution (Rattus norvegicus [4]): 0.52 %ID/g | Biodistribution (Rattus norvegicus [5]): 0.38 %ID/g | Biodistribution (Rattus norvegicus [6]): 0.04 %ID/g | Biodistribution (Rattus norvegicus [7]): 0.69 %ID/g | Biodistribution (Rattus norvegicus [8]): 0.83 %ID/g | Biodistribution (Rattus norvegicus [9]): 0.45 %ID/g | Biodistribution (Rattus norvegicus [10]): 0.72 %ID/g | Biodistribution (Rattus norvegicus [11]): 0.88 %ID/g | Biodistribution (Rattus norvegicus [12]): 0.67 %ID/g | Biodistribution (Rattus norvegicus [13]): 0.5 %ID/g | Specific binding (Rattus norvegicus [14]): 0.85 %ID/g | Specific binding (Rattus norvegicus [15]): 0.45 %ID/g | Specific binding (Rattus norvegicus [16]): 0.31 %ID/g | Biodistribution (Rattus norvegicus [17]): 0.37 %ID/g | Biodistribution (Rattus norvegicus [18]): 0.18 %ID/g | Biodistribution (Rattus norvegicus [19]): 0.08 %ID/g | Biodistribution (Rattus norvegicus [20]): 0.57 %ID/g | Biodistribution (Rattus norvegicus [21]): 0.33 %ID/g | Biodistribution (Rattus norvegicus [22]): 0.23 %ID/g | Biodistribution (Rattus norvegicus [23]): 0.13 %ID/g | Biodistribution (Rattus norvegicus [24]): 0.08 %ID/g | Biodistribution (Rattus norvegicus [25]): 0.07 %ID/g | Biodistribution (Rattus norvegicus [26]): 0.51 %ID/g | Biodistribution (Rattus norvegicus [27]): 0.64 %ID/g | Biodistribution (Rattus norvegicus [28]): 0.45 %ID/g | Biodistribution (Rattus norvegicus [29]): 0.36 %ID/g | Biodistribution (Rattus norvegicus [30]): 0.28 %ID/g | Biodistribution (Rattus norvegicus [31]): 0.7 %ID/g | Biodistribution (Rattus norvegicus [32]): 0.82 %ID/g | Biodistribution (Rattus norvegicus [33]): 0.71 %ID/g | Biodistribution (Rattus norvegicus [34]): 0.58 %ID/g | Biodistribution (Rattus norvegicus [35]): 0.42 %ID/g | Biodistribution (Rattus norvegicus [36]): 0.56 %ID/g | Specific binding (Rattus norvegicus [37]): 0.53 | Specific binding (Rattus norvegicus [38]): 0.84 | Biodistribution (Rattus norvegicus [39]): 0.1 %ID/g | Biodistribution (Rattus norvegicus [40]): 0.99 %ID/g
